The values below come from ChEMBL document CHEMBL5316304, “Collaborative Virtual Screening Identifies a 2-Aryl-4-aminoquinazoline Series with Efficacy in an In Vivo Model of Trypanosoma cruzi Infection” (J Med Chem, 2023).

Structures are written as SMILES. Converted amounts (≈) assume the structure as drawn. The source made the active and inactive calls. The rule behind the calls is not given here. Some results are limits rather than exact numbers.

Series [1] relates to Trypanosoma cruzi. Description: Antitrypanosomal activity against intracellular Trypanosoma cruzi infected in human U2OS cells assessed as parasite growth inhibition incubated for 72 hrs by confocal microscopy. Type of series: functional, organism-based. The following applies: Trypanosoma cruzi, U2OS, 72 h.
Series [2] can be described thus: Selectivity index, ratio of IC50 for human THP-1 cells to IC50 for Leishmania donovani infected in human THP-1 cells. The following applies: read-out: Selectivity Index. Type of series: toxicity, cell-based.
Series [3] can be described thus: Oral bioavailability in Balb/C mouse at 12.5 mg/kg in presence of ABT by LC/MS/MS analysis. The format is ADME, organism-based. The following applies: in vivo. Put shortly: (§1)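 Female Balb/c mice (n = 3 per route) dosed i.v. 2 mg/kg and p.o. 12.5 mg/kg. 1-Aminobenzotriazole, a CYP450 inhibitor, was given p.o. at 50 mg/kg 2 h before each dose. Parameters were derived from blood concentration–time profiles.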

A short description of series [4]: Toxicity in Balb/C mouse assessed as drug tolerability at 12.5 mg/kg, po by LC/MS/MS analysis. The format is organism-based. As to conditions: in vivo.
A short description of series [5]: Cmax in Balb/C mouse at 50 mg/kg, po or 0.1 mg/kg, iv by LC/MS/MS analysis. The format is ADME, organism-based. Further details: dose 50 mg/kg, route po. The following applies: in vivo. Put shortly:
(§2)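 Female Balb/c mice dosed i.v. 0.1 mg/kg as part of a five-compound cassette, and p.o. 50 mg/kg, without ABT. PK parameters came from concentration–time profiles. Brain-to-plasma ratio was taken at 1 h.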

Series [6] can be described thus: Cmax in Balb/C mouse at 12.5 mg/kg, po or 2 mg/kg, iv in presence of ABT by LC/MS/MS analysis. Type of series: ADME, organism-based. Further details: dose 12.5 mg/kg, route po. As to conditions: in vivo. The method, boiled down:
as §1

Series [7] concerns Trypanosoma cruzi. Description: Antitrypanosomal activity against acute-stage Trypanosoma cruzi CL Brener infected in BALB/c mouse assessed as reduction in parasite burden at 50 mg/kg, po bid administered for 5 days by bioluminescence imaging based analysis relative to control. The format is functional. Further details: scale not given: the % may be the effect or the level left. The following applies: time 5 day.

The nature of series [8]: Volume of distribution at steady state in Balb/C mouse plasma at 12.5 mg/kg, po or 2 mg/kg, iv in presence of ABT by LC/MS/MS analysis. Type of series: ADME, organism-based. As to conditions: in vivo. The method, boiled down: as §1
Series [9] in a line: Half life in Balb/C mouse plasma at 12.5 mg/kg, po in presence of ABT by LC/MS/MS analysis. The format is ADME, organism-based. Put shortly:
as §1

The nature of series [10]: Oral bioavailability in Balb/C mouse plasma at 50 mg/kg by LC/MS/MS analysis. The following applies: in vivo. Type of series: ADME, organism-based.
Series [11] can be described thus: Volume of distribution at steady state in Balb/C mouse plasma at 50 mg/kg, po or 0.1 mg/kg, iv by LC/MS/MS analysis. Type of series: ADME, organism-based. As to conditions: in vivo. The method, boiled down: as §2
The nature of series [12]: AUC (0 to last) in Balb/C mouse at 12.5 mg/kg, po or 2 mg/kg, iv in presence of ABT by LC/MS/MS analysis. The format is ADME, organism-based. Further details: dose 12.5 mg/kg, route po. The following applies: in vivo. Put shortly: as §1
Series [13] in a line: Kinetic solubility of compound in aqueous buffer at pH 6.8 incubated for 16 to 24 hrs by HPLC analysis. As to conditions: time 16-24 hrs, read-out: Kinetic_solubility. The format is physicochemical.
Series [14] in a line: Intrinsic clearance in mouse liver microsomes at 1 uM incubated for 15 to 30 mins by LC/MS/MS analysis. As to conditions: time 15-30 min. Type of series: ADME, Microsome.
Series [15] can be described thus: AUC (0 to last) in Balb/C mouse at 50 mg/kg, po or 0.1 mg/kg, iv by LC/MS/MS analysis. The format is ADME, organism-based. Further details: dose 50 mg/kg, route po. As to conditions: in vivo. The method, boiled down:
as §2

The nature of series [16]: Permeability of compound incubated for 3 hrs by PAMPA assay. The format is ADME. As to conditions: read-out: permeability.
The nature of series [17]: Half life in Balb/C mouse at 50 mg/kg, po by LC/MS/MS analysis. The format is ADME, organism-based. As to conditions: in vivo. The method, boiled down:
(§3)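 Female Balb/c mice received a single i.v. dose of 1 mg/kg and a single oral dose of 50 mg/kg. PK parameters came from blood concentration–time profiles. Brain-to-plasma ratio was taken at 0.5 h.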

Series [18] can be described thus: Toxicity in Balb/C mouse assessed as drug tolerability at 50 mg/kg, po bid measured after 5 days by LC/MS/MS analysis. Type of series: organism-based. The following applies: in vivo, 120 h, time 5 day. The method, boiled down: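 Healthy female mice, one per group, were dosed orally twice daily for 5 days at 10, 50 or 100 mg/kg, with vehicle controls (0.5% HPMC/0.5% benzyl alcohol/0.4% Tween 80 in water). Readouts were mortality, clinical signs, body weight, food consumption and gross pathology.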

Series [19] can be described thus: Toxicity in Balb/C mouse assessed as drug tolerability at 50 mg/kg, po by LC/MS/MS analysis. Type of series: organism-based. The following applies: in vivo.
Series [20] is described as follows: Plasma protein binding in mouse at 2 uM incubated for 6 hrs by LC/MS/MS analysis. The format is ADME.
Series [21] in a line: Ratio of drug level in Balb/C mouse brain to plasma at 50 mg/kg, po or 0.1 mg/kg, iv measured after 1 hr by LC/MS/MS analysis. Type of series: ADME, organism-based. Put shortly: as §2
Series [22] can be described thus: Half life in Balb/C mouse plasma at 2 mg/kg, iv in presence of ABT by LC/MS/MS analysis. Type of series: ADME, organism-based. Put shortly:
as §1

Series [23] can be described thus: Intrinsic clearance in human liver microsomes at 1 uM incubated for 15 to 30 mins by LC/MS/MS analysis. The following applies: time 15-30 min. The format is ADME, Microsome.
Series [24] in a line: Toxicity in BALB/c mouse infected with acute Trypanosoma cruzi CL Brener assessed as adverse effects at 50 mg/kg, po bid. Type of series: organism-based. The following applies: in vivo.
A short description of series [25]: Selectivity index, ratio of IC50 for human U2OS cells to IC50 for intracellular Trypanosoma cruzi infected in human U2OS cells. The format is toxicity, cell-based. As to conditions: for selectivity ratio: U2OS cells, read-out: Selectivity Index. The method, boiled down: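 Host U2OS cell counts and intracellular parasite infection ratio were read from the same 72 h DRAQ5-stained confocal imaging assay. CC50 and EC50 came from 4-parameter logistic fits, and the selectivity index is their ratio.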

Series [26] relates to Trypanosoma cruzi. Briefly: Inhibition of Trypanosoma cruzi CYP51 upto 100 uM by fluorescence based assay.
A short description of series [27]: AUC (0 to last) in Balb/C mouse at 50 mg/kg, po or 1 mg/kg, iv by LC/MS/MS analysis. The format is ADME, organism-based. Details: dose 50 mg/kg, route po. As to conditions: in vivo. Put shortly:
as §3

A short description of series [28]: Toxicity in Balb/C mouse assessed as adverse reactions at 50 mg/kg, po by LC/MS/MS analysis. The format is organism-based. As to conditions: in vivo.
The nature of series [29]: Cmax in Balb/C mouse at 50 mg/kg, po or 1 mg/kg, iv by LC/MS/MS analysis. Type of series: ADME, organism-based. Further details: dose 50 mg/kg, route po. As to conditions: in vivo. Put shortly:
as §3

A short description of series [30]: Half life in Balb/C mouse at 1 mg/kg, iv by LC/MS/MS analysis. Type of series: ADME, organism-based. The following applies: in vivo. The method, boiled down: as §3
The nature of series [31]: Ratio of drug level in Balb/C mouse brain to plasma at 50 mg/kg, po or 1 mg/kg, iv measured after 0.5 hrs by LC/MS/MS analysis. Type of series: ADME, organism-based. Put shortly:
as §3

Series [32] can be described thus: Volume of distribution at steady state in Balb/C mouse plasma at 50 mg/kg, po or 1 mg/kg, iv by LC/MS/MS analysis. The format is ADME, organism-based. The following applies: in vivo. Put shortly: as §3
Series [33] concerns Trypanosoma cruzi. Description: Antitrypanosomal activity against acute-stage Trypanosoma cruzi CL Brener infected in BALB/c mouse assessed as reduction in parasite burden at 50 mg/kg, po bid administered for 5 days measured after 14 days by bioluminescence imaging based analysis. The format is functional, organism-based. The following applies: time 14.0 day.

Take `Cc1nc(-c2ccccn2)nc(NCc2ccccc2)c1Cl`: in the series with Trypanosoma cruzi [1], the IC50 is more than 50000 nM. Also, the selectivity ratio in series [2] is more than 2.5.

As to `c1ccc(-c2nc(N3CCC(c4ccccn4)C3)c3ccccc3n2)nc1` (racemic) [listing 1 of 2 here], the F is 67% in series [3] and 50% in series [10]. Besides, the Activity result in series [4] is “Toxic”; in the series with Trypanosoma cruzi [7], 89.9%; in series [18] it was “Non-Toxic”; in series [19], “Non-Toxic”; in series [24], “Non-Toxic”. Besides, the Cmax is 3360 ng/mL in series [5] and 4243 ng/mL in series [6]. Also, the IC50 with Trypanosoma cruzi [1] is 790 nM. Further, the values for the Vdss in series [8] and in [11] were 0.94 L/kg and 0.77 L/kg, respectively. The half-life in [9] was 3.3 h; in series [17] it was 7.2 h; in series [22], 1 h. Besides, the AUC(0-t) was found to be 26900 ng·h/mL in series [12] and 9610 ng·h/mL in [15]. Also, the solubility kinetic in [13] worked out at 83 µg/mL (≈ 235 µM). Besides, in [14], the “intrinsic clearance (CLint)” value amounted to 258 µL/min/mg. For the same compound, in series [16], the Papp at 3 h was determined as 31.9 ×10⁻⁶ cm/s. In [20], this compound returned a PPB of 99.9%. The BPR in series [21] stood at 1.66. In [23], this compound showed a CLint of 73 µL/min/mg. In addition, the “Selectivity Index” value in series [25] worked out at 9.1.

In the case of `Fc1ccc(C2CCN(c3nc(-c4ccccn4)nc4ccccc34)C2)cc1` (stereo not drawn), the IC50 in the series with Trypanosoma cruzi [1] was determined as 410 nM. For the same compound, the inhibition result with Trypanosoma cruzi [26] was “inactive”. Further, the “intrinsic clearance (CLint)” value in series [14] is more than 500 µL/min/mg. In addition, the selectivity ratio in series [25] is 9.2.

Consider `CC(C)(Nc1nc(-c2ccccn2)nc2ccccc12)c1ccccn1`, for which the IC50 in the series with Trypanosoma cruzi [1] stood at 1000 nM. Further, the F in series [10] is listed as more than 100%. This compound showed an area under the curve AUC(0-t) in [27] of 59900 ng·h/mL. For the same compound, in series [13], the solubility kinetic turned out to be 83 µg/mL (≈ 243 µM). The Activity result in series [28] is “Non-Toxic”; in series [18] it was “Toxic”; in series [19] it was “Non-Toxic”. Besides, the Cmax in series [29] was 6240 ng/mL. For the same compound, in series [16], the Papp at 3 h was determined as 25.8 ×10⁻⁶ cm/s. For the same compound, in series [30], the half-life was 1.13 h. Moreover, the PPB in [20] was 94.2%. Besides, the BPR in series [31] came out at 1.6. Moreover, in [25], the selectivity ratio worked out at 25. Also, the Vdss in series [32] is 0.909 L/kg.

Regarding `c1ccc(-c2nc(N3CCC(c4ccccn4)C3)c3ccccc3n2)nc1` (racemic) [listing 2 of 2 here], the outcome in the series on Trypanosoma cruzi [33] was inactive.

Take `Cc1cnc(C)c(Nc2nc(-c3ccccn3)nc3ccccc23)c1`: in the series with Trypanosoma cruzi [1], the IC50 is 14000 nM. In series [13], the solubility kinetic was 31 µg/mL (≈ 94.7 µM). Also, the “intrinsic clearance (CLint)” value in series [14] came to 154 µL/min/mg. Further, the Papp at 3 h in series [16] amounted to 20.1 ×10⁻⁶ cm/s. In addition, the CLint in series [23] was less than 1 µL/min/mg. Also, the selectivity ratio in series [25] was determined as 3.6.

For the compound `c1ccc(-c2nc(NC3(c4ccccn4)CC3)c3ccccc3n2)nc1`, the IC50 in the series with Trypanosoma cruzi [1] was 4200 nM. Besides, the solubility kinetic in [13] amounted to 84 µg/mL (≈ 247 µM). Also, the “intrinsic clearance (CLint)” value in series [14] turned out to be 24 µL/min/mg. Moreover, in series [16], the Papp at 3 h came out at 21.9 ×10⁻⁶ cm/s. In series [23], the CLint came to 7 µL/min/mg. Further, the selectivity ratio in [25] was 12.

Regarding `CC1CCCN(c2nc(-c3ccccn3)nc3ccccc23)C1` (stereo not drawn), in the series on Trypanosoma cruzi [1], the IC50 was 430 nM. Besides, in [13], the solubility kinetic worked out at 69 µg/mL (≈ 227 µM). Further, the “intrinsic clearance (CLint)” value in series [14] was determined as 452 µL/min/mg. In series [16], the Papp at 3 h came out at 36.4 ×10⁻⁶ cm/s. This compound also yielded a CLint in [23] of 188 µL/min/mg. Further, in series [25], the selectivity ratio amounted to 19.
